Experimental data from ChEMBL document CHEMBL1124134, “Chemical synthesis and biological activities of 5-deazaaminopterin analogues bearing substituent(s) at the 5- and/or 7-position(s)” (J Med Chem, 1988).

Experiments:
L1210 = experiment: Inhibition of cell growth of murine L-1210 cells; type: functional, cell-based; details: Mus musculus
Dihydrofolate reductase = target: T1, Dihydrofolate reductase (Mus musculus, UniProt P00375); experiment: Inhibitory activity against dihydrofolate reductase (DHFR) of L-1210 cells; type: cell-based
T1 sequence (P00375 whole entry): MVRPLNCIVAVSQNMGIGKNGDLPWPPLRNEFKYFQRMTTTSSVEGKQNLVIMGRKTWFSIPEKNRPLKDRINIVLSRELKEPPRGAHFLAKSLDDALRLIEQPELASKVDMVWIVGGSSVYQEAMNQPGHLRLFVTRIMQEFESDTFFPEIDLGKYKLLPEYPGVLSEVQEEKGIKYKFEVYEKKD

HL-60 [1] = experiment: Median-effective concentration for inhibition of human HL-60 cell growth at 48 h; type: functional; details: HL-60, 48 h, read-out: ED50 (the source's name)
Summary of the method: (§1)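 HL-60 cells exposed to five concentrations of each compound for up to 72 h, with viable cells counted by trypan blue exclusion. ED50 at 24, 48 or 72 h derived by median-effect equation and plot. Where dose-effect curves were shallow, values were assigned with < or << marks.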

HL-60 [2] = experiment: Compound was evaluated for inhibition of human HL-60 cell growth at 1 (uM) at 24 hr; type: functional
Summary of the method: (§2)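 HL-60 cells exposed to compound for up to 72 h. Viable cells counted by trypan blue exclusion, with percent growth inhibition read at 1 μM after 24, 48 or 72 h.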

HL-60 [3] = experiment: Median-effective concentration for inhibition of human HL-60 cell growth at 72 h; type: functional; details: HL-60, 72 h, read-out: ED50 (the source's name); summary of the method: as §1
HL-60 [4] = experiment: Inhibition of [6-3H]-dUrd incorporation into DNA in HL-60 cells; type: functional; details: Homo sapiens, read-out: ED50 (the source's name)
Summary of the method: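 HL-60 cells preincubated with compound for 40 min, then given [6-3H]dUrd (0.05 μM, 1 μCi/mL) for 30 min at 37 °C, and label incorporated into DNA measured. Five compound concentrations were used, with ED50 from the median-effect equation and plot. For shallow curves, values were given as < or <<.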

HL-60 [5] = experiment: Compound was evaluated for inhibition of human HL-60 cell growth at 1 (uM) at 72 hr; type: functional; summary of the method: as §2
HL-60 [6] = experiment: Compound was evaluated for inhibition of human HL-60 cell growth at 1 (uM) at 48 hr; type: functional; summary of the method: as §2
HL-60 [7] = experiment: Median-effective concentration for inhibition of human HL-60 cell growth at 24 h; type: functional; details: HL-60, 24 h, read-out: ED50 (the source's name); summary of the method: as §1

SMILES	IC50 (L1210) [µM]	Ki (Dihydrofolate reductase) [pM]	EC50 (HL-60 [1]) [µM]	Inhibition (HL-60 [2]) [%]	EC50 (HL-60 [3]) [µM]	EC50 (HL-60 [4]) [µM]	Inhibition (HL-60 [5]) [%]	Inhibition (HL-60 [6]) [%]	EC50 (HL-60 [7]) [µM]
Cc1nc2nc(N)nc(N)c2c(-c2ccccc2)c1CNc1ccc(C(=O)NC(CCC(=O)O)C(=O)O)cc1 (stereo unspecified)	18.9	> 4							
Nc1nc(N)c2cc(CNc3ccc(C(=O)NC(CCC(=O)O)C(=O)O)cc3)c(-c3ccccc3)nc2n1 (stereo unspecified)	16.9	> 4							
Cc1c(CNc2ccc(C(=O)NC(CCC(=O)O)C(=O)O)cc2)c(-c2ccccc2)nc2nc(N)nc(N)c12 (stereo unspecified)	18.9	> 4							
Nc1nc(N)c2cc(CNc3ccc(C(=O)NC(CCC(=O)O)C(=O)O)cc3)cnc2n1 (stereo unspecified)	0.02								
Cc1nc2nc(N)nc(N)c2c(C)c1CNc1ccc(C(=O)NC(CCC(=O)O)C(=O)O)cc1 (stereo unspecified)	0.125	2.01	8.2	10.3	0.59	568	50.8	19.8	42
Cc1c(CNc2ccc(C(=O)NC(CCC(=O)O)C(=O)O)cc2)cnc2nc(N)nc(N)c12 (stereo unspecified)	0.00011		0.15	25.2	< 0.001	< 4	92.2	61.1	2290
Cc1nc2nc(N)nc(N)c2cc1CNc1ccc(C(=O)NC(CCC(=O)O)C(=O)O)cc1 (stereo unspecified)	0.08	> 4	2	4.7	0.011	123	77.6	32.5	144
CN(Cc1cnc2nc(N)nc(N)c2n1)c1ccc(C(=O)N[C@@H](CCC(=O)O)C(=O)O)cc1 [METHOTREXATE]	0.0045		< 0.05	34.2	< 0.05	0.1	87.7	64	609
